Here are results for twelve compounds from ChEMBL document CHEMBL4152211, “Discovery of novel Methylsulfonyl phenyl derivatives as potent human Cyclooxygenase-2 inhibitors with effective anticonvulsant action: Design, synthesis, in-silico, in-vitro and in-vivo evaluation” (Eur J Med Chem, 2018).

The source made the active and inactive calls. The calls are words filed in the database; no cut-off is given here.

Test [1] has as its target T1, Prostaglandin G/H synthase 2 (Homo sapiens) (UniProt P35354).
T1 sequence (whole entry): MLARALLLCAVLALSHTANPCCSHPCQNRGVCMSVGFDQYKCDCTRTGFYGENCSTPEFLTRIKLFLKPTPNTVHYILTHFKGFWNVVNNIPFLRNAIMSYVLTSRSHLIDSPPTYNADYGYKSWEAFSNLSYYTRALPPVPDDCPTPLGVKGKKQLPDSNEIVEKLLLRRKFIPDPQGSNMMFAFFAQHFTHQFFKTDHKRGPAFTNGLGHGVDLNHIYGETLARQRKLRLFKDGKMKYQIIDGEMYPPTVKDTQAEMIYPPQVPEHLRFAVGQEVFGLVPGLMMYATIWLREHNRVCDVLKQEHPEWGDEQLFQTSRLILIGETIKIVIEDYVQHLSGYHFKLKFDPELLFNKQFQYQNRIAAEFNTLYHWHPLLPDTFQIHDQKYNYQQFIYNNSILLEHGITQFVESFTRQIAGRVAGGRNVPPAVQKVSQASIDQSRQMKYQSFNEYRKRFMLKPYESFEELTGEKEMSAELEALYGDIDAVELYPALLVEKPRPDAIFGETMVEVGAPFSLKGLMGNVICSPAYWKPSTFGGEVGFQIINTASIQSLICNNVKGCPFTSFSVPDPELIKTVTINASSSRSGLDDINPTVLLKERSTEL
In words: Inhibition of human recombinant COX2 at 10 uM using arachidonic acid as substrate preincubated for 5 mins followed by substrate addition and measured after 2 mins by ADPH probe-based fluorescence assay relative to control. An outline of the steps:
(§1)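 Kit assay in 100 mM Tris-HCl pH 8.0. Enzyme, heme and inhibitor (DMSO stocks) are incubated 5 min at room temperature. ADPH is added, then arachidonic acid starts the reaction. After 2 min, fluorescence is read at ex 535/em 590 nm. Percent inhibition is taken versus the 100% activity well, background wells included. IC50 is derived from percentage inhibition, mean of three independent experiments.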

Test [2] has as its target T2, Prostaglandin G/H synthase 1 (Ovis aries) (UniProt P05979).
T2 sequence (whole entry): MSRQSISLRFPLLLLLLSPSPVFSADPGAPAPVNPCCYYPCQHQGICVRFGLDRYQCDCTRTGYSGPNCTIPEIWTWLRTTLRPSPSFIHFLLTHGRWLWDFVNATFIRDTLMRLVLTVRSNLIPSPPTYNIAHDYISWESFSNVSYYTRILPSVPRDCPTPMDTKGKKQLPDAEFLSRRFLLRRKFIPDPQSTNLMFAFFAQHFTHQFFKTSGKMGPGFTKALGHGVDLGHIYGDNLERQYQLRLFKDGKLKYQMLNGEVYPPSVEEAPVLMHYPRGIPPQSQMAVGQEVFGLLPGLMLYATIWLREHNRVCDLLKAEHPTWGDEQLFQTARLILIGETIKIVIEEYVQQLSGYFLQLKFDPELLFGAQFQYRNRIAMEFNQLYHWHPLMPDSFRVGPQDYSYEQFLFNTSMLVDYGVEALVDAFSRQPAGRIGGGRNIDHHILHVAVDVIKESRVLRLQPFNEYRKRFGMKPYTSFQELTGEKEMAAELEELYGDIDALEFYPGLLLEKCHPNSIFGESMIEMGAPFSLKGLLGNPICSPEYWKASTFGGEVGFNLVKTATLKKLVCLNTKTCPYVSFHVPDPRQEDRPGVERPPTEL
The test is described as follows: Inhibition of ovine COX1 at 10 uM using arachidonic acid as substrate preincubated for 5 mins followed by substrate addition and measured after 2 mins by ADPH probe-based fluorescence assay relative to control. An outline of the steps: as §1

Test [3] has as its target T3, Prostaglandin G/H synthase 2 (Homo sapiens, UniProt P35354).
T3 sequence (P35354 whole entry): T1 sequence (whole entry)
In words: Inhibition of human recombinant COX2 using arachidonic acid as substrate preincubated for 5 mins followed by substrate addition and measured after 2 mins by ADPH probe-based fluorescence assay. In outline: as §1

For test [4], the system named is Mus musculus. In words: Anticonvulsant activity in Swiss albino mouse assessed as protection against subcutaneous pentylenetetrazole-induced seizures at 300 mg/kg, ip administered 0.5 hrs prior to PTZ challenge and measured after 30 mins. It is filed as functional. An outline of the steps: (§2)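 Male Swiss Albino mice (25–30 g), 6 per group, dosed i.p. with drugs in sterile saline, then challenged with PTZ 85 mg/kg s.c. (CD97), given at 10 ml/kg, 0.5 h or 4 h later. Each animal is observed singly for seizures. Protection is scored as protected/total animals.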

Test [5] deals with Mus musculus. In words: Anticonvulsant activity in Swiss albino mouse assessed as protection against subcutaneous pentylenetetrazole-induced seizures at 100 mg/kg, ip administered 4 hrs prior to PTZ challenge and measured after 30 mins. It is filed as functional. An outline of the steps: as §2
The subject of test [6] is Mus musculus. In words: Anticonvulsant activity in Swiss albino mouse assessed as protection against subcutaneous pentylenetetrazole-induced seizures at 100 mg/kg, ip administered 0.5 hrs prior to PTZ challenge and measured after 30 mins. It is filed as functional. In outline:
as §2

Test [7] relates to Mus musculus. In words: Anticonvulsant activity in Swiss albino mouse assessed as protection against subcutaneous pentylenetetrazole-induced seizures at 300 mg/kg, ip administered 4 hrs prior to PTZ challenge and measured after 30 mins. It is filed as functional. In outline:
as §2

For test [8], the system named is Mus musculus. In words: Anticonvulsant activity in Swiss albino mouse assessed as protection against subcutaneous pentylenetetrazole-induced seizures at 30 mg/kg, ip administered 4 hrs prior to PTZ challenge and measured after 30 mins. The format is functional. In outline:
as §2

Test [9] has as its system Mus musculus. In words: Anticonvulsant activity in Swiss albino mouse assessed as protection against subcutaneous pentylenetetrazole-induced seizures at 30 mg/kg, ip administered 0.5 hrs prior to PTZ challenge and measured after 30 mins. The format is functional. In outline:
as §2

In test [10] the test system is Mus musculus. The test is described as follows: Anticonvulsant activity in Swiss albino mouse assessed as protection against subcutaneous pentylenetetrazole-induced seizures at 5 mg/kg, ip administered 0.5 hrs prior to PTZ challenge and measured after 30 mins. The format is functional. In outline:
as §2

The subject of test [11] is Mus musculus. The test is described as follows: Anticonvulsant activity in Swiss albino mouse assessed as protection against subcutaneous pentylenetetrazole-induced seizures at 10 mg/kg, ip administered 0.5 hrs prior to PTZ challenge and measured after 30 mins. The format is functional. In outline: as §2
The subject of test [12] is Mus musculus. In words: Anticonvulsant activity in Swiss albino mouse assessed as protection against subcutaneous pentylenetetrazole-induced seizures at 10 mg/kg, ip administered 4 hrs prior to PTZ challenge and measured after 30 mins. The format is functional. In outline:
as §2

For test [13], the system named is Mus musculus. In words: Anticonvulsant activity in Swiss albino mouse assessed as protection against subcutaneous pentylenetetrazole-induced seizures at 1 mg/kg, ip administered 0.5 hrs prior to PTZ challenge and measured after 30 mins. The format is functional. In outline:
as §2

Test [14] relates to Mus musculus. In words: Anticonvulsant activity in Swiss albino mouse assessed as protection against subcutaneous pentylenetetrazole-induced seizures at 1 mg/kg, ip administered 4 hrs prior to PTZ challenge and measured after 30 mins. The format is functional. In outline: as §2
A further test deals with Rattus norvegicus. The test is described as follows: Antiepileptic activity in rat model of PTZ-induced epileptiogenesis kindling model assessed as decrease of seizure severity at 5 mg/kg, ip measured up to 28 days. It is filed as functional, organism-based. In outline: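 Adult male Wistar rats receive PTZ 40 mg/kg i.p. on alternate days for 28 days plus daily i.p. treatment. After each PTZ injection, rats are observed singly for 45 min and scored on the revised Racine scale (stages to 6). Group mean score per week, ±S.D. Statistics are repeated-measures ANOVA with Tukey's test.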

For test [15], the system named is Mus musculus. The test is described as follows: Anticonvulsant activity in Swiss albino mouse assessed as protection against subcutaneous pentylenetetrazole-induced seizures at 5 mg/kg, ip administered 4 hrs prior to PTZ challenge and measured after 30 mins. The format is functional. An outline of the steps:
as §2

What is called inhibition is the share of the control response that was lost under treatment. For the compound `CS(=O)(=O)c1ccc(NC(=O)NNC(=S)NCc2ccccc2)cc1`, the inhibition in test [1] was found to be 21%. The inhibition entry in [2] was “inactive”.

By IC50 is commonly meant the midpoint of a concentration-inhibition curve. As to `CS(=O)(=O)c1ccc(NC(=O)NNC(=S)Nc2ccccc2)cc1`, in test [1], the inhibition was found to be 50%. Further, the inhibition entry in test [2] was “inactive”. In test [3], the half-inhibitory concentration (IC50) came out at 12.8 µM.

Take `Cc1cccc(C)c1NC(=S)NNC(=O)Nc1ccc(S(C)(=O)=O)cc1`: the Activity in the test on Mus musculus [4] is recorded as 33%; in the test with Mus musculus [5], 33%; with Mus musculus [6], 33%; with Mus musculus [7] it was 50%; in the test on Mus musculus [8], 17%; with Mus musculus [9] it was 17%. Also, the inhibition in test [1] worked out at 64%. Also, in test [2], the inhibition entry is “inactive”. Moreover, in test [3], the IC50 turned out to be 3.14 µM.

As for `CS(=O)(=O)c1ccc(NC(=O)NNC(=S)NCCc2ccccc2)cc1`, the inhibition in [1] stood at 22%. For the same compound, in test [2], the inhibition entry is “inactive”.

As to `Cc1ccc(-c2ncc(Cl)cc2-c2ccc(S(C)(=O)=O)cc2)cn1` [ETORICOXIB], the Activity with Mus musculus [10] amounted to 67%; in the test with Mus musculus [11] it was 50%; in the test on Mus musculus [12], 50%; with Mus musculus [13] it was 50%; in the test on Mus musculus [14] it was 50%; in the test with Mus musculus [15] it was 67%. Besides, the result in the test on Rattus norvegicus was Active.

For the compound `CCNC(=S)NNC(=O)Nc1ccc(S(C)(=O)=O)cc1`, the inhibition in test [1] worked out at 32%. Further, the inhibition entry in test [2] is “inactive”.

In the case of `CS(=O)(=O)c1ccc(NC(=O)NNC(=S)Nc2c(F)cccc2F)cc1`, the inhibition in test [1] stood at 62%. For the same compound, the inhibition result in [2] is “inactive”. In [3], the concentration for half-maximal inhibition (IC50) came to 6.42 µM.

Take `CS(=O)(=O)c1ccc(NC(=O)NNC(=S)Nc2ccc(F)cc2)cc1`: the inhibition in test [1] worked out at 54%. In test [2], the inhibition result is “inactive”. Further, the IC50 in [3] came to 12.5 µM.

For the compound `CCCC(CCC)C(=O)[O-].[Na+]` [VALPROATE SODIUM], the Activity with Mus musculus [4] came to 100%; with Mus musculus [7] it was 50%.

As for `CS(=O)(=O)c1ccc(NC(=O)NNC(=S)Nc2cccc(Cl)c2Cl)cc1`, the inhibition in test [1] was 46%. Also, in test [2], the inhibition entry was “inactive”.

Consider `CS(=O)(=O)c1ccc(NC(=O)NNC(=S)Nc2ccc(Cl)cc2)cc1`, for which the inhibition in test [1] turned out to be 70%. Further, the inhibition entry in test [2] is “inactive”. For the same compound, the IC50 in [3] was determined as 5.32 µM.

As for `COc1ccc(NC(=S)NNC(=O)Nc2ccc(S(C)(=O)=O)cc2)cc1`, the inhibition in test [1] worked out at 62%. The inhibition entry in test [2] is “inactive”. In addition, in test [3], the IC50 came out at 7.15 µM.
